8 molecules from ChEMBL document CHEMBL1155659, “Chemistry of sponges. 19. Novel bioactive metabolites from Hamigera tarangaensis” (J Nat Prod, 2000) can be followed below.

Molecules are shown by their SMILES. The source made the active and inactive calls. The calls are words filed in the database; no cut-off is given here.

The subject of assay [1] is Enterovirus C. Description: Antiviral activity against Poliovirus. It is filed as functional. In a few lines:
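Disk assay at 132 μg per disk, scored as percent virus inhibition, with cytotoxicity assessed across the whole well.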

The test system of assay [2] is Bacillus subtilis. Description: Antibacterial activity against Bacillus subtilis at 96 ug. It counts as functional. The settings on record: read-out: IZ.
The test system of assay [3] is Herpesviridae sp. Nature of the assay: Antiviral activity against Herpesvirus. It counts as functional. In a few lines: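 Disk-based antiviral test, sample loaded at 132 μg per disk onto herpes-virus-infected cell wells; read-out is percent virus inhibition, with cytotoxicity scored across the whole well.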
Assay [4] concerns P388. Nature of the assay: Cytotoxicity against mouse P388 cells. It is filed as functional, cell-based.
The subject of assay [5] is Bacillus subtilis. Description: Antibacterial activity against Bacillus subtilis at 156 ug. The settings on record: read-out: IZ. It is filed as functional.
In assay [6] the test system is Bacillus subtilis. Nature of the assay: Antibacterial activity against Bacillus subtilis at 150 ug. It is filed as functional. As to conditions: read-out: IZ.
In assay [7] the test system is Candida albicans. Description: Antifungal activity against Candida albicans. It is filed as functional, organism-based.
Assay [8] deals with Escherichia coli. Nature of the assay: Antibacterial activity against Escherichia coli. It counts as functional, organism-based.
Assay [9] concerns Bacillus subtilis. Description: Antibacterial activity against Bacillus subtilis. It is filed as functional, organism-based.
Assay [10] has as its system Trichophyton mentagrophytes. Nature of the assay: Antifungal activity against Trichophyton mentagrophytes. It is filed as functional, organism-based.

With `Cc1cc2c3c(c1Br)O[C@H](C)N=C3C(=O)C[C@]1(C)CC[C@H](C(C)C)[C@H]21` [HAMIGERAN D], the result in assay [1], in [3], in assay [7] and in assay [8] was inactive. In [2], the zone of inhibition at 96 µg/disc worked out at 3 mm. Moreover, in [4], the midpoint of inhibition, the IC50, lay at 8 µM. The zone of inhibition at 156 µg/disc in assay [5] was 3 mm. Moreover, the zone of inhibition at 150 µg/disc in assay [6] was 3 mm.

In the case of `CCOC(=O)c1c([C@H]2[C@@H](C(C)C)CC[C@@]2(C)C(=O)OCC)cc(C)c(Br)c1OCC` [TRYETHYLHAMIGERAN E], the result in assay [1], in assay [9], in assay [3], in assay [10], in assay [7] and in assay [8] was inactive. The IC50 (usually the concentration at which inhibition is half-maximal) in [4] is 54.2 µM.

On to `Cc1cc2c(c(O)c1Br)C(=O)C(=O)[C@]1(C)CC[C@H](C(C)C)[C@H]21` [HAMIGERAN B], for which the “inhibition (INH)” value in assay [1] and in [3] was 100% each time. Besides, the outcome in assay [7] and in [8] was inactive.

For the molecule `Cc1cc([C@H]2[C@@H](C(C)C)CC[C@@]2(C)CC(=O)O)c2c(c1Br)O[C@H](C)NC2=O`, the result in [1], in assay [3], in assay [10], in assay [7] and in [8] was inactive. The zone of inhibition at 96 µg/disc in assay [2] is 3 mm. In assay [4], 74.2 µM corresponded to half-maximal inhibition (IC50). For the same molecule, in assay [5], the zone of inhibition at 156 µg/disc amounted to 3 mm. The zone of inhibition at 150 µg/disc in assay [6] was 3 mm.

On to `COC(=O)[C@]1(O)C(=O)c2c(cc(C)c(Br)c2O)[C@H]2[C@@H](C(C)C)CC[C@]21C`, for which the result in assay [1], in assay [9], in assay [3], in assay [10], in assay [7] and in assay [8] was inactive.

`COC(=O)[C@]1(O)C(=O)c2c(O)cc(C)cc2[C@H]2[C@@H](C(C)C)CC[C@]21C`: the result in assay [1], in [3], in assay [10], in [7] and in assay [8] was inactive.

Take `Cc1c(Br)c(O)c2c(c1Br)[C@H]1[C@@H](C(C)C)CC[C@@]1(C)C(=O)C2=O` [4-BROMOHAMIGERAN B]: the outcome in [1], in [3], in assay [10], in assay [7] and in assay [8] was inactive. The same molecule showed an IC50 in [4] of 13.9 µM.

For `CC(=O)O[C@H]1C(=O)C(=O)c2c(cc(C)c(Br)c2O)[C@H]2[C@@H](C(C)C)CC[C@@]12C` [HAMIGERAN C], the result in assay [1], in assay [3], in assay [7] and in [8] was inactive. The zone of inhibition at 96 µg/disc in [2] is 3 mm. Moreover, 16 µM corresponded to half-maximal inhibition in assay [4] (IC50). Moreover, the zone of inhibition at 156 µg/disc in assay [5] came to 3 mm. Further, the zone of inhibition at 150 µg/disc in assay [6] worked out at 3 mm.
